Results as given in ChEMBL document CHEMBL1121883, “1-(Naphthylalkyl)-1H-imidazole derivatives, a new class of anticonvulsant agents” (J Med Chem, 1981).
Values joined by “and” are separate entries in the source; they are usually repeats but may differ in a detail not shown here. Identical values can stand only once.

Assays:
Mus musculus [1] = test: Dose of compound causing a neurological deficit in 50% of mice after ip administration; 32-90; assay type: functional
In short: (§1)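 Traction test in male Hilltop ICR-derived mice (19-30 g, groups of 8-10) just before electroshock, 15 min after ip or 30 min after oral dosing. Mice placed on a 16-gauge, 65-cm copper wire 40 cm above the table; deficit scored as failure to stay on for 10 s. ND50 with 95% limits by Litchfield-Wilcoxon.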

Mus musculus [2] = test: Compound was evaluated for anticonvulsant activity by maximal electroshock assay(MES) in mice after ip administration; 14-33; assay type: functional
In short: (§2)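 Male Hilltop ICR-derived mice (19-30 g), groups of 8-10, dosed ip with compound or aqueous vehicle. After 15 min pretreatment, a transcorneal 60-Hz, 50 mA shock was given for 0.2 s. Just before the shock, each mouse was tested on a horizontal wire (10 s). Quantal data were analysed by Litchfield-Wilcoxon to give ED50 with 95% confidence limits.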

Mus musculus [3] = test: Protective index is defined as ND50 (i.p.) divided by MES ED50(i.p.); assay type: functional
In short: (§3)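 Ratio of ND50 from the wire traction test to MES ED50, both measured by the same route (ip or oral) in the same animals. Quantal dose-response data for each were evaluated by Litchfield-Wilcoxon.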

Mus musculus [4] = test: Compound was evaluated for anticonvulsant activity by maximal electroshock assay(MES) in mice after ip administration; 18-48; assay type: functional; in short: as §2
Mus musculus [5] = test: Dose of compound causing a neurological deficit in 50% of mice after ip administration; 57-91; assay type: functional; in short: as §1
Mus musculus [6] = test: Compound was evaluated for anticonvulsant activity by maximal electroshock assay(MES) in mice after ip administration; 22-80; assay type: functional; in short: as §2
Mus musculus [7] = test: Dose causing a neurological deficit in 50% of mice after ip administration.; assay type: functional; in short: as §1
[8] = (§4) Lethal dose was measured in mice after ip administration.; assay type: toxicity, organism-based; settings: mouse, in vivo
In short: (§5)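 Male Simonsen ICR-derived mice (16-24 g), groups of three, given compound ip in increasing doses within a behavioral screen. Deaths counted on day 5, and LD50 estimated from 5-day survival. Quantal data analysed by the Litchfield-Wilcoxon method.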

Mus musculus [9] = test: Dose of compound causing a neurological deficit in 50% of mice after ip administration; assay type: functional; in short: as §1
Mus musculus [10] = test: Compound was evaluated for anticonvulsant activity by maximal electroshock assay(MES) in mice after ip administration; assay type: functional; in short: as §2
Mus musculus [11] = test: Compound was evaluated for anticonvulsant activity by maximal electroshock assay(MES) in mice after po administration; 15-26; assay type: functional
In short: (§6)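 Male Hilltop ICR-derived mice (19-30 g), groups of 8-10, given compound or aqueous vehicle orally. The transcorneal 60-Hz shock (50 mA, 0.2 s) followed a 30 min pretreatment and a wire-hang neurological check (10 s). ED50 and 95% confidence limits were obtained from quantal data by the Litchfield-Wilcoxon method.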

Rattus norvegicus [12] = test: Compound was evaluated for anticonvulsant activity by maximal electroshock assay(MES) in rat after ip administration; 3.8-8.4; assay type: functional
Mus musculus [13] = test: Compound was evaluated for anticonvulsant activity by maximal electroshock assay(MES) in mice after ip administration; 8-13; assay type: functional; in short: as §2
Rattus norvegicus [14] = test: Dose of compound causing a neurological deficit in 50% of rat after po administration.; assay type: functional
In short: (§7)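 Rats (Simonsen Sprague-Dawley-derived, 80-110 g, groups of 8-10) placed on a suspended 16-gauge, 65-cm copper wire just before electroshock. Deficit scored as inability to remain for 8 s. Pretreatment was 15 min ip or 30 min oral. Quantal data analysed by Litchfield-Wilcoxon to give ND50 with 95% limits.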

Mus musculus [15] = test: Dose of compound causing a neurological deficit in 50% of mice after ip administration; 41-246; assay type: functional; in short: as §1
Mus musculus [16] = test: Dose of compound causing a neurological deficit in 50% of mice after po administration.; assay type: functional; in short: as §1
Mus musculus [17] = test: Protective index defined as ND50 (p.o.) divided by MES ED50(op); assay type: functional; in short: as §3
Rattus norvegicus [18] = test: Compound was evaluated for anticonvulsant activity by maximal electroshock assay(MES) in rat after po administration; 15-36; assay type: functional
In short: (§8)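 Male Simonsen Sprague-Dawley-derived rats, 80-110 g, groups of 8-10, dosed with compound or aqueous vehicle; pretreatment 15 min after ip or 30 min after oral dosing. Transcorneal electroshock, 150 mA, 60 Hz, 0.2 s, given after the wire test. ED50 with 95% confidence limits from quantal data by Litchfield-Wilcoxon.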

Rattus norvegicus [19] = test: Dose of compound causing a neurological deficit in 50% of rat after ip administration.; assay type: functional; in short: as §7
Mus musculus [20] = test: Anticonvulsant activity in mouse maximal electroshock assay following i.p. administration.; assay type: functional; settings: ip; in short: as §2
Rattus norvegicus [21] = test: Dose of compound causing a neurological deficit in 50% of rat after po administration.
Rattus norvegicus [22] = test: Compound was evaluated for anticonvulsant activity by maximal electroshock assay(MES) in rat after po administration.
Mus musculus [23] = test: Compound was evaluated for anticonvulsant activity by maximal electroshock assay(MES) in mice after po administration.; assay type: functional; in short: as §6
Mus musculus [24] = test: Dose causing a neurological deficit in 50% of mice following p.o. administration.; assay type: functional; in short: as §1
Rattus norvegicus [25] = test: Compound was evaluated for anticonvulsant activity by maximal electroshock assay(MES) in rat after ip administration; 14-33; assay type: functional
Mus musculus [26] = test: Compound was evaluated for anticonvulsant activity by maximal electroshock assay(MES) in mice after ip administration; 31-39; assay type: functional; in short: as §2
Rattus norvegicus [27] = test: Compound was evaluated for anticonvulsant activity by maximal electroshock assay(MES) in rat after po administration; 30-125; assay type: functional; in short: as §8
Rattus norvegicus [28] = test: Dose of compound causing a neurological deficit in 50% of rat after ip administration; 119-211; assay type: functional; in short: as §7
Mus musculus [29] = test: Compound was evaluated for anticonvulsant activity by maximal electroshock assay(MES) in mice after po administration; 55-125; assay type: functional; in short: as §6
Mus musculus [30] = test: Dose of compound causing a neurological deficit in 50% of mice after ip administration; 80-115; assay type: functional; in short: as §1
Mus musculus [31] = test: Dose of compound causing a neurological deficit in 50% of mice after ip administration; 66-92; assay type: functional; in short: as §1
Mus musculus [32] = test: Compound was evaluated for anticonvulsant activity by maximal electroshock assay(MES) in mice after po administration; 37-60; assay type: functional; in short: as §6
Mus musculus [33] = test: Compound was evaluated for anticonvulsant activity by maximal electroshock assay(MES) in mice after ip administration; 11-18; assay type: functional; in short: as §2
Rattus norvegicus [34] = test: Compound was evaluated for anticonvulsant activity by maximal electroshock assay(MES) in rat after po administration; 13-39; assay type: functional; in short: as §8
Rattus norvegicus [35] = test: Compound was evaluated for anticonvulsant activity by maximal electroshock assay(MES) in rat after ip administration; 0.6-6.6; assay type: functional
Mus musculus [36] = test: as §4; assay type: functional; in short: as §5

COc1c(C(=O)Cn2ccnc2)ccc2ccccc12.Cl
ND50 (Mus musculus [1]): 51 mg/kg
ED50 (Mus musculus [2]): 23 mg/kg
PI (Mus musculus [3]): 2.2

Cc1ccccc1OC(Cn1ccnc1)c1ccc2ccccc2c1.Cl (centres undefined)
ED50 (Mus musculus [4]): 33 mg/kg
ND50 (Mus musculus [5]): 70 mg/kg
PI (Mus musculus [3]): 2.1

Cl.O=C(Cn1ccnc1)c1ccc2cc(Br)ccc2c1
ED50 (Mus musculus [6]): 41 mg/kg

CCSC(Cn1ccnc1)(SCC)c1ccc2ccccc2c1.Cl
PI (Mus musculus [3]): 2.2
ND50 (Mus musculus [7]): 78 mg/kg
LD50 [8]: > 100 mg/kg

CSC(Cn1ccnc1)(SC)c1ccc2ccccc2c1.Cl
PI (Mus musculus [3]): 0.9
ND50 (Mus musculus [7]): 29 mg/kg
LD50 [8]: > 100 mg/kg

C[S+]([O-])C(Cn1ccnc1)c1ccc2ccccc2c1.Cl (centres undefined)
ND50 (Mus musculus [9]): >40 mg/kg
ED50 (Mus musculus [10]): > 40 mg/kg

Cl.O=C(CCn1ccnc1)c1ccc2ccccc2c1
ED50 (Mus musculus [11]): 20 mg/kg
ED50 (Rattus norvegicus [12]): 5.9 mg/kg
ED50 (Mus musculus [13]): 10 mg/kg
ND50 (Rattus norvegicus [14]): >100 mg/kg
ND50 (Mus musculus [15]): 60 mg/kg
ND50 (Mus musculus [16]): >100 mg/kg
PI (Mus musculus [3]): 6 and >10
PI (Mus musculus [17]): >5 and >4
ED50 (Rattus norvegicus [18]): 25 mg/kg
ND50 (Rattus norvegicus [19]): >60 mg/kg

Cc1cc2cccc(C(=O)Cn3ccnc3)c2cc1C.Cl
ED50 (Mus musculus [20]): 80 mg/kg
PI (Mus musculus [3]): >3.8
ND50 (Mus musculus [7]): >300 mg/kg

Cl.c1ccc2cc(C3(CCn4ccnc4)SCCS3)ccc2c1
ED50 (Mus musculus [20]): 15 mg/kg
PI (Mus musculus [3]): 2.2
ND50 (Mus musculus [7]): 33 mg/kg

Cl.c1ccc2cc(CCn3ccnc3)ccc2c1
ND50 (Rattus norvegicus [21]): >100 mg/kg
ED50 (Mus musculus [20]): 22 mg/kg
ED50 (Rattus norvegicus [22]): 54 mg/kg
ED50 (Mus musculus [23]): 47 mg/kg
ND50 (Mus musculus [24]): >100 mg/kg
PI (Mus musculus [3]): 1.4
ND50 (Mus musculus [7]): 31 mg/kg
PI (Mus musculus [17]): >2.1
LD50 [8]: > 100 mg/kg

OC(Cn1ccnc1)c1ccc2ccccc2c1 (centres undefined)
LD50 [8]: > 300 mg/kg

OC(Cn1ccnc1)c1cccc2ccccc12 (centres undefined)
ED50 (Rattus norvegicus [25]): 24 mg/kg
ED50 (Mus musculus [26]): 34 mg/kg
ED50 (Rattus norvegicus [27]): 62 mg/kg
ND50 (Rattus norvegicus [28]): 153 mg/kg
ND50 (Mus musculus [24]): >300 mg/kg
ND50 (Rattus norvegicus [14]): >300 mg/kg
ED50 (Mus musculus [29]): 82 mg/kg
PI (Mus musculus [3]): 2.6 and 6.4
ND50 (Mus musculus [30]): 89 mg/kg
PI (Mus musculus [17]): >3.7 and >4.8
LD50 [8]: > 300 mg/kg

Cl.O=C(Cn1ccnc1)c1ccc2ccccc2c1 [NAFIMIDONE HYDROCHLORIDE]
ND50 (Mus musculus [31]): 83 mg/kg
ED50 (Mus musculus [32]): 48 mg/kg
ED50 (Mus musculus [33]): 15 mg/kg
ND50 (Mus musculus [24]): >200 mg/kg
ND50 (Rattus norvegicus [14]): >100 mg/kg
ED50 (Rattus norvegicus [34]): 26 mg/kg
PI (Mus musculus [17]): >4.2
ED50 (Rattus norvegicus [35]): 1.7 mg/kg
ND50 (Rattus norvegicus [19]): >100 mg/kg
LD50 (Mus musculus [36]): > 100 mg/kg

CCC1(c2ccccc2)C(=O)NC(=O)NC1=O [PHENOBARBITAL]
ED50 (Mus musculus [20]): 15 mg/kg
ED50 (Mus musculus [23]): 19 mg/kg
ND50 (Mus musculus [24]): 36 mg/kg
PI (Mus musculus [3]): 2
ND50 (Mus musculus [7]): 30 mg/kg
PI (Mus musculus [17]): 1.9
LD50 [8]: > 100 mg/kg
